# Data: PubChem BioAssay AID651647 (Sanford-Burnham Center for Chemical Genomics, 2012)
# The campaign covered roughly 360,000 compounds. About 220 (0.061%) were called active. For the sample, actives were picked, then their nearest neighbours and some compounds at random. Unmarked numbers belong to inactive results.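 How the source made its calls: active means GFP/RFP ratio change of at least 30% with cell ATP level not reduced by more than half and red fluorescence within 50% of control; inactive means the rest, inconclusive results apart.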
# Biological target: Matrix metalloproteinase-14 (Homo sapiens) (UniProt P50281)
# Assay: MT1-MMP activation inhibitors, cellular reporter – HT1080 RFP-PRO-GFP cells, GFP/RFP fluorescence, primary screen (AID 651647)
# Conditions: overnight, at 20 µM, stronger effect = higher value, percent of plate control window, DMSO zero
# Summary of the method: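 Compound: 20 µM single dose, 1% DMSO / System: HT1080 RFP-PRO-GFP cells / Controls: DMSO and RFP-L50D-GFP cell wells / Read-out basis: GFP/RFP fluorescence ratio / Schedule: overnight compound exposure at 37 °C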
row,Structure (SMILES),GFP/RFP ratio change
1,CN(C)S(=O)(=O)c1cccc(NC(=O)COc2ccc3ccccc3c2)c1,3.9%
2,CC(C)C(NC(=O)c1cccc(S(=O)(=O)N2CCOCC2)c1)C(=O)NCCc1ccccn1 (stereo not given),-6.01%
3,CCN(CC)C(=O)Oc1ccc(Br)cc1C(=O)Nc1ccc(F)c(Cl)c1,-4.63%
4,CC1(C)CC(=O)C(N=Nc2ccc(S(=O)(=O)N3CCCCCC3)cc2)=C(O)C1,3.46%
5,Cc1cc(OC(=O)c2ccc(Cl)cc2)cc(=O)n1C,0.208%
6,CC(Sc1nc2cc(Cl)ccc2s1)C(=O)Nc1ccc2c(c1)OCO2 (stereo not given),3.37%
7,COc1ccccc1C1CCN(C(=S)Nc2ccc(Br)cc2)CC1,-1.18%
8,O=C1CCC(C(=O)N2CCC(O)(c3ccccc3)CC2)CN1CCc1ccccc1 (stereo not given),-2.93%
9,COC(=O)c1cnc(Nc2cc(C)ccc2OC)c2ccccc12,-1.73%
10,Cc1ccc2c(c1)N(S(=O)(=O)c1cc(-c3cc(C)no3)ccc1C)CCO2,0.714%
11,CN(CC(=O)NC(=O)Nc1ccccc1F)Cc1ccccc1,1.45%
12,CC1(C)CC(=O)C(C2=NC(C)(C)Cc3ccccc32)=C(O)C1,-1.97%
13,COc1ccc(-c2cc(NC(C)=O)c3ncc(-c4cc(OC)c(OC)c(OC)c4)n3c2)cn1,-4.94%
14,CN1CC(c2ccccc2)C2(COc3ccccc3C2=O)C12C(=O)Nc1ccccc12 (stereo not given),-4.6%
15,Cc1cccc(C)c1NC(=O)C1(C)c2cccc[n+]2CC(=O)N1Cc1cccs1 (stereo not given),-3.13%
16,O=C(c1cccc(S(=O)(=O)N2CCCCCC2)c1)N1CCN(Cc2ccccc2)CC1,-4.24%
17,CCOc1ccc(CCNC(=O)COC(=O)C2CCN(S(=O)(=O)c3ccccc3)CC2)cc1OCC,2.91%
18,CN(C)c1ccc(NC(=O)CN2C3CCCC2CC(NC(=O)c2ccccc2)C3)cc1 (stereo not given),6.85%
19,Nc1nc(SCc2cccc(Br)c2)n[nH]1,6.02%
20,N#C[C@]1(S(=O)(=O)c2ccccc2)C[C@@H]2ON=C(c3cccc(Br)c3)[C@@H]2C1,2.88%
21,CCN(CC(=O)Nc1ccc(NC(C)=O)cc1)C(=O)C1CC(=O)N(c2ccc3c(c2)OCCO3)C1 (stereo not given),1.76%
22,NS(=O)(=O)c1ccc(CCNC(=O)CCCn2c(SCC(=O)N3CCCC3)nc3ccsc3c2=O)cc1,-1.21%
23,O=C(CSc1nc(C2CC2)nc2ccccc12)Nc1cccc(O)c1,-3.6%

row,Structure (SMILES),GFP/RFP ratio change
1,Cc1cc(=O)oc2c1ccc1ccccc12,0.0995%
2,CCc1ccnc(NC(=O)Nc2ccc(OCc3ccccc3)cc2)c1,3.94%
3,CNC(=S)N1CCC(NC(=O)C(Cc2ccc(F)cc2)NC(C)=O)CC1 (stereo not given),-0.719%
4,CCC(=O)N1CCCC1(C)C(=O)Nc1ccc2c(c1)CCN2C(C)=O (stereo not given),-0.545%
5,Cc1[nH]c2ccccc2c1-c1ccc(Cl)nn1,-0.969%
6,Cc1cc(C)cc(Oc2nc3c(C)cccn3c(=O)c2/C=C(\C#N)C(=O)NC2CCS(=O)(=O)C2)c1 (stereo not given),-5.71%
7,CCc1nonc1NC(=O)c1oc2ccc(Cl)cc2c1C,3.45%
8,CC1(c2ccccc2Cl)NC(=O)N(CC(=O)NC(=O)NCc2ccco2)C1=O (stereo not given),-1.98%
9,Cc1noc(COc2ccccc2OCc2onc(C)c2Cl)c1Cl,-3.96%
10,O=C(COc1ncnc2c(Cl)cc(Cl)cc12)N1CCN(S(=O)(=O)c2ccccc2)CC1,-1.19%
11,CCCCCCN1C[C@H](O)[C@@H](n2cc(C3CC3)nn2)C[C@@H]1c1ccc(Cl)cc1,2.78%
12,O=C(Nc1ccccc1F)C1C2C=CC3(O2)C1C(=O)N(c1cccnc1)C3C(=O)NC1CCCCC1 (stereo not given),1.65%
13,O=C1c2ccccc2C(=O)N1CC1c2ccccc2CCN1S(=O)(=O)c1ccccc1 (stereo not given),-1.81%
14,CCOC(=O)N1CCC(c2cc(=O)n(-c3ccccc3)[nH]2)CC1,9.16%
15,COc1cc(NC(=O)CCS(=O)(=O)c2ccc3c(c2)oc(=O)n3C)cc(OC)c1,0.489%
16,O=C(c1cc(Cl)cc(Cl)c1)N1CCC(=O)N(C(COCc2ccccc2)Cc2ccccc2)CC1 (stereo not given),-5.95%
17,CC[N+]1(CC)CC2=Cc3ccccc3CC2C1 (stereo not given),0.892%
18,C/C(=N\c1nc2ccccc2n1C)c1cc(Cl)ccc1O,1.93%
19,Cc1nn(C)c(Oc2ccccc2)c1CCNS(=O)(=O)c1ccc(F)cc1,0.853%
20,COc1ccc(C)cc1NC(=O)CCCN1C(=O)NC(C)(C)C1=O,-3.61%
21,CC(C)CC(=O)N1CCN(Cc2cccc(Cl)c2)CC1,-0.171%
22,O=C1CCCC(O)=C1N=Nc1ccc(S(=O)(=O)N2CCOCC2)cc1,48.9% (active)
23,CC(=O)c1cccc(-c2cnc3c(NC=O)cc(-c4ccc(N5CCN(C)CC5)cc4)cn23)c1,-9.51%

row,Structure (SMILES),GFP/RFP ratio change
1,O=C(Cn1cnc2cc([N+](=O)[O-])ccc2c1=O)NC(=O)NCc1ccccc1,1.03%
2,CCCc1c(C(=O)N/N=C(\C)CCc2ccc(OC)cc2)nnn1-c1nonc1N,0.35%
3,COc1ccc(NC(=O)C(C)N2c3cccc4cccc(c34)S2(=O)=O)c(OC)c1 (stereo not given),3.17%
4,CCCCCc1ccc(-c2ccc(C(=O)O)cc2)nc1,0.418%
5,CCc1ccc(C2N3CC4([N+](=O)[O-])CN2CC([N+](=O)[O-])(C3)C4(C)C)cc1 (stereo not given),-2.43%
6,CCCC1NC(=S)NC(C)=C1C(C)=O (stereo not given),5.05%
7,COC(=O)CN1C(=O)[C@H]2[C@@H](/C=C/c3ccccc3)N3C(=O)CN(Cc4ccccc4)C(=O)[C@@]3(Cc3ccccc3)[C@H]2C1=O,2.05%
8,Cc1cc(-c2nnc(SCC(=O)Nc3ccc(S(N)(=O)=O)cc3)n2N)n[nH]1,-2.72%
9,Cc1cc(C)c(C#N)c(SCS(=O)c2ccc(C(C)(C)C)cc2)n1 (stereo not given),3.13%
10,O=C(COC(=O)C1CCN(S(=O)(=O)c2ccc3c(c2)OCCO3)CC1)Nc1ccccc1OC(F)F,-1.25%
11,C/C(=C\c1ccco1)CN1CCC(N2CCC(C(=O)N3CCOCC3)CC2)CC1,0.944%
12,O=C(COC(=O)c1ccc(S(=O)(=O)N2CCCCCC2)cc1)Nc1ccccc1C(F)(F)F,-2.08%
13,Cc1ccc(CNC(=O)CC2Sc3ccccc3NC2=O)cc1 (stereo not given),0.784%
14,Cc1ccc(C(=O)Nc2nnc(C3=COCCO3)o2)cc1C,-0.926%
15,Cc1ccc(Nc2ccccc2N)cc1,-12%
16,CC(=O)c1cc2c(cc1NC(=O)CN1CCCCCC1)OCO2,-5.12%
17,O=S1(=O)CC(N2CCN(CCO)CC2)CN1C1CCCC1 (stereo not given),-0.753%
18,COc1cccc(NC(=O)Cn2c3ccc(F)cc3c3nc4n(c(=O)c32)CCS4)c1,1.54%
19,C/C=N/N(c1ccccc1)c1ccccc1,-0.385%
20,CCn1c(SCC(=O)NC2CC2)nnc1-c1ccncc1,1.37%
21,COc1ccc(C)cc1Nc1nc(-c2c(C)[nH]c3ccccc23)cs1,47.3% (active)
22,CC1CCCCC12NC(=O)N(CC(=O)OCc1c(F)cccc1Cl)C2=O (stereo not given),-0.886%
23,CSc1ncccc1C(=O)N1CCCC(Nc2ccc(F)c(F)c2)C1 (stereo not given),0.99%

row,Structure (SMILES),GFP/RFP ratio change
1,COc1ccc(CCN2CC(C(=O)NCCN3CCNC3=O)CCC2=O)cc1 (stereo not given),0.0278%
2,O=S(=O)(Nc1ncccn1)c1ccc(NS(=O)(=O)c2cccc(Cl)c2Cl)cc1,-0.508%
3,CCn1cc(CCC(=O)NCc2ccc(F)cc2)c2ccccc21,1.53%
4,COCCCNC(=O)/C(C#N)=C/c1c(N2CCCCCC2)nc2ccccn2c1=O,-0.526%
5,Cc1ccc(NC(=O)CSc2nnc(CNC(=O)c3ccccc3F)o2)cc1Cl,3.87%
6,CN=C1C=C/C(=N/N=c2\ccn(O)cc2C)C=C1C,61% (active)
7,O=C(CCc1ccccc1F)N1CCN(c2ccccc2)CC1,-1.03%
8,CC(C)(C)n1nnc(CCc2nnn(C(C)(C)C)n2)n1,2.72%
9,CCCOC1CCCN(C(=O)c2cc(COc3cncc(Cl)c3)on2)C1 (stereo not given),0.805%
10,O=Cc1c(NCCc2cccc(F)c2)c2ccccc2[nH]c1=O,-3.4%
11,Cc1cc(-c2nnc(CCC(=O)NC(c3ccccc3)c3ccccc3)o2)no1,-0.114%
12,Cc1ccc2c(c1)N(CC(=O)NCCCN1CCCCC1)C(=O)c1cccnc1O2,1.06%
13,CS(=O)(=O)c1ccc2nnn(OCC(=O)Nc3cccc(C#N)c3)c2c1,0.844%
14,COc1ccc(NC2CCCN(C(=O)c3ccccc3-c3ncc[nH]3)C2)cc1 (stereo not given),3.89%
15,O=C(NNc1c2ccccc2nc2ccccc12)c1cc2ccccc2cc1O,55.7% (active)
16,O=c1[nH]snc1-c1c(Cl)cccc1Cl,-2.44%
17,O=c1[nH]c2ccccc2n2c(-c3ccccc3)nnc12,2.93%
18,CCCCCCCCOC1OC(CO)C(O)C(O)C1NC(C)=O (stereo not given),0.0413%
19,O=C(c1cccc(S(=O)(=O)N2CCCC2)c1)N(Cc1ccco1)C1CCS(=O)(=O)C1 (stereo not given),-1.85%
20,CN(C)CCCn1c(SCc2ccc(Cl)cc2)nnc1-c1ccncc1,1.22%
21,CC12CCC(C(=O)N(NC(=O)c3ccccc3O)C1=O)C2(C)C (stereo not given),2.09%
